How the values were obtained:
Rattus norvegicus [1] = species on record: Rattus norvegicus; test: Maximum agonist effect (% effect) expressed relative to 8-hydroxy-DPAT (100%); assay type: functional
Summary of the method: (§1)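 In the rat rectal-temperature model (sc dosing, 8-OH-DPAT 0.16 mg/kg sc for antagonism), the maximal percentage of induced hypothermia (agonist) and of block of 8-OH-DPAT hypothermia (antagonist) was recorded. Each value is given with the dose at which it was reached.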

[2] = target: T1, 5-hydroxytryptamine receptor 1A (Rattus norvegicus, UniProt P19327); test: Binding affinity at 5-hydroxytryptamine 1A receptor
T1 sequence (P19327 whole entry): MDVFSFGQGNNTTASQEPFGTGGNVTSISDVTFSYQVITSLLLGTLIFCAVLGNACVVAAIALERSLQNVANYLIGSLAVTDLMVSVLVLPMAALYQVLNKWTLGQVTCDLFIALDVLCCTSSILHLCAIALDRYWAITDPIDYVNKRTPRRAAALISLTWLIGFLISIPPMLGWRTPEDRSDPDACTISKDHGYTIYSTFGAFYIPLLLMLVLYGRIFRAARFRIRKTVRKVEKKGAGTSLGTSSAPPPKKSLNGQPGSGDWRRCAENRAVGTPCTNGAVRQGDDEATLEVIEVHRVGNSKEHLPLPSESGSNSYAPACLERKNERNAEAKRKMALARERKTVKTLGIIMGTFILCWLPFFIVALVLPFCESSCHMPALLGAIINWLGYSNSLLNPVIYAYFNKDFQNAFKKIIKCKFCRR
Summary of the method: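 Rat hippocampal membranes (1/100 wt/vol) in 50 mM Tris pH 7.7 with 4 mM CaCl2, 0.1% ascorbic acid and pargyline. Membranes were spun at 25000g, preincubated 30 min at 37 °C and respun, then incubated with 0.4 nM [3H]-8-OH-DPAT for 30 min at 25 °C. 5-HT defined nonspecific binding, and samples were filtered on PEI-soaked GF/B. IC50 came from regression; pKi = −log[IC50/(1+[L]/Kd)].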

[3] = Ratio of MED (agonist) to that of MED (antagonist) values.; assay type: functional
Summary of the method: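 The MED for inducing hypothermia alone was divided by the MED for blocking 8-OH-DPAT (0.16 mg/kg sc) hypothermia. Both MEDs came from sc dosing in male Wistar rats and were tested against vehicle by ANOVA with Dunnett's test, P < 0.05.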

Rattus norvegicus [4] = test: Compound after subcutaneous administration was evaluated for antagonist activity against hypothermia induced by 8-hydroxy -DPAT in rat; assay type: functional; conditions: sc, read-out: ID50 (the source's name)
Summary of the method: (§2)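 Male Wistar rats (200-220 g) had rectal temperature taken, then received the test drug sc in distilled water (1.0 mL/kg). After 30 min they got 8-OH-DPAT 0.16 mg/kg sc, and temperature was remeasured 30 min later. Change from basal was scored.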

[5] = target: 5-hydroxytryptamine receptor 1B (Rattus norvegicus, UniProt P28564); test: Binding affinity at 5-hydroxytryptamine 1B receptor
5-hydroxytryptamine receptor 1B, sequence (P28564 whole entry): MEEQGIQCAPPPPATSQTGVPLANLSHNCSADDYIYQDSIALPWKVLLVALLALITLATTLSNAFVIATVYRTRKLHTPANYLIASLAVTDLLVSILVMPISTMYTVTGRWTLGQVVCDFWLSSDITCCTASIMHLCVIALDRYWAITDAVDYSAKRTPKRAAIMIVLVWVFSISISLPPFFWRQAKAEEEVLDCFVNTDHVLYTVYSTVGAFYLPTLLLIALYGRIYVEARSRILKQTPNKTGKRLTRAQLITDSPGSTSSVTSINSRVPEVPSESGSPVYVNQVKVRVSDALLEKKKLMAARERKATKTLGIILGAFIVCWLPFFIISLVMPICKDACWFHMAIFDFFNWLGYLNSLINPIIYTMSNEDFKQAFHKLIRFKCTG
Summary of the method: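 Rat frontal cortex membranes (1/40 wt/vol) were homogenized in 50 mM Tris pH 7.7 with pargyline, 4 mM CaCl2 and 0.1% ascorbic acid, then preincubated for 30 min at 37 °C. Labelled with 2.0 nM [3H]-5-HT, with 100 nM 8-OH-DPAT and 100 nM mesulergine masking 5-HT1A/5-HT2A sites; 5-CT defined nonspecific binding.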

Rattus norvegicus [6] = test: Minimum effective agonist dose administered subcutaneously; assay type: functional; conditions: sc, read-out: MED
Summary of the method: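 Male Wistar rats (200-220 g) were given the test drug alone sc in water (1.0 mL/kg), with vehicle reinjected at 30 min. Rectal temperature change from basal was measured 60 min after the first injection. MED for hypothermia was set against vehicle by ANOVA with Dunnett's test, P < 0.05.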

Rattus norvegicus [7] = species on record: Rattus norvegicus; test: Maximum antagonist effect (% effect) expressed relative to 8-hydroxy-DPAT (100%); assay type: functional; summary of the method: as §1
[8] = target: D(2) dopamine receptor (Rattus norvegicus) (UniProt P61169); test: Inhibitory activity against methyl-phenidate-induced gnawing at dopamine D2 receptor in rat
D(2) dopamine receptor (Rattus norvegicus), sequence (P61169 whole entry): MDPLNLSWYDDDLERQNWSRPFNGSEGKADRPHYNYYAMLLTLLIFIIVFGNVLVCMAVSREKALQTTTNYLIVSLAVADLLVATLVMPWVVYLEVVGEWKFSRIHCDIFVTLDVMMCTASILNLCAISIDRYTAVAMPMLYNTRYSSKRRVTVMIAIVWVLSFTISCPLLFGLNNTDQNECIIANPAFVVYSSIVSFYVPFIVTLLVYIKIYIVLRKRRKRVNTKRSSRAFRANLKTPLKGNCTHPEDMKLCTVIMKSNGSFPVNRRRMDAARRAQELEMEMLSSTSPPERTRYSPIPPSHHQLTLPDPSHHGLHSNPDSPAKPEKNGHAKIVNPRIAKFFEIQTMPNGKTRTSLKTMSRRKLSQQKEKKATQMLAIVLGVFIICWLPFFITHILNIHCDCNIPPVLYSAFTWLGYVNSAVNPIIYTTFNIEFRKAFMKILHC
Summary of the method: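 Male Wistar rats (200-220 g) received the test drug sc in water (1.0 mL/kg), then methylphenidate 40.0 mg/kg ip 30 min later. Observation began 30 min after that. Gnawing bouts were counted in 10 s per minute (maximum 10) by a blinded observer.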

Rattus norvegicus [9] = test: Minimum effective antagonist dose administered subcutaneously; assay type: functional; conditions: sc, read-out: MED; summary of the method: as §2
[10] = target: Serotonin 1a (5-HT1a) receptor/Adrenergic receptor alpha-1 (Rattus norvegicus) (UniProt P15823+P23944+P43140+P19327); test: Ki ratio measured as the Ki values of alpha-1 adrenergic receptor to that of 5-hydroxytryptamine 1A receptor; assay type: protein assay
[11] = target: T2, Adrenergic receptor alpha-1 (Rattus norvegicus, UniProt P15823+P23944+P43140); test: In vitro binding affinity towards Alpha-1 adrenergic receptor in rat cortex was determined using [3H]prazosin as radioligand
T2 sequence (P15823 whole entry): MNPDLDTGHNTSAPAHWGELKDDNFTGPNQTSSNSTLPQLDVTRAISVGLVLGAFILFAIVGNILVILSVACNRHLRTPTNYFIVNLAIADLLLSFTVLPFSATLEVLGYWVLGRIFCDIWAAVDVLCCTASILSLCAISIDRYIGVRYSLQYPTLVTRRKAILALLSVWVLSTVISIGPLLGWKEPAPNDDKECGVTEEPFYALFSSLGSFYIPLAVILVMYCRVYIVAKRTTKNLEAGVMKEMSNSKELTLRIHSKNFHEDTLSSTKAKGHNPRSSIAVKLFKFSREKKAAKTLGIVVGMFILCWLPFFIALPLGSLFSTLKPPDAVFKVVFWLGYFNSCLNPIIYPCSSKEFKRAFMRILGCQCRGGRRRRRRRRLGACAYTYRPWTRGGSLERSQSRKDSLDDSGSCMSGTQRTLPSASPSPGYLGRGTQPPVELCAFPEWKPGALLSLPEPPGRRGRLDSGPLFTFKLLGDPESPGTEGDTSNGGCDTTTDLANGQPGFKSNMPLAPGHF
T2 sequence (P23944 whole entry): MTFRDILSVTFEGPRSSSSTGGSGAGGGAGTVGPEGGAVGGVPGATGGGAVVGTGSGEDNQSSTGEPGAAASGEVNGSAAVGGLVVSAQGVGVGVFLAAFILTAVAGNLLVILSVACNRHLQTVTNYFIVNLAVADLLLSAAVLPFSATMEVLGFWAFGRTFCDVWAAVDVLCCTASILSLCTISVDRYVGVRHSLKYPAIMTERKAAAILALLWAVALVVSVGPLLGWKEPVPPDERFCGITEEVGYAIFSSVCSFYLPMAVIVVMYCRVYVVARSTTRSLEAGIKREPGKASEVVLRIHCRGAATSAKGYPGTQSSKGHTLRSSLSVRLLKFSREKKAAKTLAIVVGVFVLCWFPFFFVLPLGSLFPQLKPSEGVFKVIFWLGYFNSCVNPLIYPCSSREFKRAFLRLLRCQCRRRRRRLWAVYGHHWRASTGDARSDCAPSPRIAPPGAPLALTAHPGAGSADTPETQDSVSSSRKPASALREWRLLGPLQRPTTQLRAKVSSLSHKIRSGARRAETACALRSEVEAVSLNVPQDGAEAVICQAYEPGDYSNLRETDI
T2 sequence (P43140 whole entry): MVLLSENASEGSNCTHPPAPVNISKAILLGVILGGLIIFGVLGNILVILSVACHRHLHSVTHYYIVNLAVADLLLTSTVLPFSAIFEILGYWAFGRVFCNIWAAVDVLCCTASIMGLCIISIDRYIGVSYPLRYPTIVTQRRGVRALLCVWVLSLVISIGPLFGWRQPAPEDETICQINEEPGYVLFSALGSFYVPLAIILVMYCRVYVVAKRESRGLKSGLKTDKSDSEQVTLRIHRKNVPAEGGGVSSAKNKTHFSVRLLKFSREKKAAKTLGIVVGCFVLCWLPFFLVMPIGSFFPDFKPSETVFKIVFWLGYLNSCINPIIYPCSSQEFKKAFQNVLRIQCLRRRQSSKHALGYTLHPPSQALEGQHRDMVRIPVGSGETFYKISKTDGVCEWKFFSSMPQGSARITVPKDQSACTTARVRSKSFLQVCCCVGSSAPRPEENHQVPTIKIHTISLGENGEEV
Summary of the method: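 Rat frontal cortex membranes (1/80 wt/vol), no preincubation, in 50 mM Tris pH 7.6 with 4 mM CaCl2 and 0.1% ascorbic acid. Ligand 0.2 nM [3H]prazosin, with phentolamine for nonspecific binding. Incubation 60 min at 25 °C, then filtration. IC50 obtained by regression and converted to pKi with radioligand Kd from saturation experiments.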

D(2) dopamine receptor = D(2) dopamine receptor (Rattus norvegicus, UniProt P61169); test: In vitro binding affinity towards dopamine D2 receptor in rat striatum was determined using [3H]-spiperone as radioligand; assay type: tissue-based
D(2) dopamine receptor, sequence (P61169 whole entry): as the sequence (P61169 whole entry) above
Summary of the method: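 Rat striatal membranes (1/300 wt/vol), no preincubation, in 50 mM Tris pH 7.4 with CaCl2, ascorbic acid, 5 mM KCl, 1 mM MgCl2 and 120 mM NaCl. Ligand 0.2 nM [3H]spiperone, with 100 nM ketanserin masking 5-HT2A sites; raclopride defined nonspecific binding. Incubation 30 min at 37 °C, then filtration. pKi derived from regression-based IC50.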

[12] = target: D(2) dopamine receptor (Rattus norvegicus) (UniProt P61169)

| ID50 [8] | SMILES | Max effect (Rattus norvegicus [1]) | Ki [2] | Ratio [3] | ED50 (Rattus norvegicus [4]) | Ki [5] | minimal effective dose (Rattus norvegicus [6]) | Max effect (Rattus norvegicus [7]) | minimal effective dose (Rattus norvegicus [9]) | Ki ratio [10] | Log Ki [11] | Ki (D(2) dopamine receptor) | ID50 [12] |
| --- | --- | --- | --- | --- | --- | --- | --- | --- | --- | --- | --- | --- | --- |
| > 40 mg/kg | Clc1cccc2c1CC2CN1CCN(c2cccc3c2OCCO3)CC1 (stereo unspecified) | 0% | 3.98 nM | 63.5 | 0.8 mg/kg | 550 nM | 40 mg/kg | 100% | 0.63 mg/kg | – | – | – | – |
| – | Clc1cccc2c1CC2CCN1CCN(c2cccc3c2OCCO3)CC1 (stereo unspecified) | 52% | 2.24 nM | 32 | 1.13 mg/kg | 708 nM | 40 mg/kg | 96% | 1.25 mg/kg | 28.8 | -7.19 | 60.3 nM | > 40 mg/kg |

— ChEMBL document CHEMBL1128459, “Characterization of potent and selective antagonists at postsynaptic 5-HT1A receptors in a series of N4-substituted arylpiperazines” (J Med Chem, 1995)
